# Compounds with a hit are over-represented: about 1.2% of the library has one in this group of screens.
# proCasp7 act: counter-screen: procaspase-7 (human) activation; recombinant procaspase-7, Ac-DEVD-pNA absorbance 405 nm; D23A/D198A/D206A triple mutant, cannot self-cleave; scale: DMSO 0, 5 µM enzyme 100; 330,000 tested, 0.093% active; P55210; activation, % at 8.5 µM; AID 463210;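 active = percent activation above the screen-wide mean plus 3 SD, cut at about 25% in these data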
# Target sequence (P55210 whole entry D23A/D198A/D206A): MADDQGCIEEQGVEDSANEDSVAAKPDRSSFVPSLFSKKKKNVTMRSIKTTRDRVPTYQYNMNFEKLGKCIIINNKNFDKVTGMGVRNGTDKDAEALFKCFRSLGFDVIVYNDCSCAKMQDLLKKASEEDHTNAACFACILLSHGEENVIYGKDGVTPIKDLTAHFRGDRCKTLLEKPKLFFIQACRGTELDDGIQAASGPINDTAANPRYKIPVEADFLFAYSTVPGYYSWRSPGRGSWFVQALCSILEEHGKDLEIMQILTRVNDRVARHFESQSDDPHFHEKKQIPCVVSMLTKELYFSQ
#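 Test system: Procaspase-7 triple mutant (PC-7 D3A). Also added: Ac-DEVD-pNA substrate, 400 µM as added. Schedule: 1 h enzyme–compound preincubation and 2 h substrate reaction, both 25 °C. Signal: p-Nitroaniline absorbance at 405 nm, read at 0 and 120 min. Control set: low DMSO alone, high DMSO plus 5 µM PC-7.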
# proCasp3 act: activators of human procaspase-3; recombinant procaspase-3 D3A, Ac-DEVD-pNA absorbance 405 nm; 330,000 tested, 0.11% active; P42574; activation, % at 8.5 µM;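 active = activation above the mean of all tested compounds plus 3 SD, cut at about 21% in these data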;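 also: 0% = DMSO alone and 100% = DMSO wells spiked with extra 5 µM PC-3 D3A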
# Target sequence (P42574 whole entry D9A/D28A/D175A): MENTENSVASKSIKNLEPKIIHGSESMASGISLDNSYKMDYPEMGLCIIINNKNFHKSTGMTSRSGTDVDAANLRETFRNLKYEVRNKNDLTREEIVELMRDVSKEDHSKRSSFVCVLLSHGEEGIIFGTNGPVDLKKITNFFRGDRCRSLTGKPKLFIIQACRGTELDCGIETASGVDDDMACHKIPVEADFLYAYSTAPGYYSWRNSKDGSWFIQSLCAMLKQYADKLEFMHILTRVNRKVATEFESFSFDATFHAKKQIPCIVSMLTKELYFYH
#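 material = Procaspase-3 D3A mutant | probe or stimulus = Ac-DEVD-pNA | compound = single dose, 8.5 µM nominal compound, 0.8% DMSO | timing = 1 h preincubation, 2 h reaction | measured by = 405 nm absorbance of p-nitroaniline, reads at 0 and 120 min | benchmarks = DMSO-only low control, 5 µM PC-3 D3A high control | repeats = singlicate, each compound tested once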
# PP1 inh: PP1-alpha (human) inhibition in PP5 counter-screen; P62136; purified PP1alpha, OMFP fluorescence; inhibition, % at 6.7 µM; 320,000 tested, 0.9% active; AID 2235;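 active = inhibition above the mean inhibition of all tested compounds plus 3 SD, computed separately for each screening campaign, cut at about 15% in these data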
# PP5 inh: inhibitors of human protein phosphatase 5 (PP5); AID 1987; P53041; inhibition, % at 6.7 µM; 320,000 tested, 0.18% active; purified PP5c, OMFP substrate fluorescence;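 active = inhibition above the campaign's mean inhibition across all tested compounds plus 3 SD, cut at about 9.5% in these data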;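 also: 0% = DMSO only and 100% = 100 µM cantharidin control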
# PP1 confirm: confirmation of human PP1 phosphatase inhibitors; shares compounds with PP1 inh; purified PP1alpha, OMFP substrate fluorescence; inhibition, % at 6.7 µM; 1,900 tested, 52% active;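 active = mean PP1 inhibition above a set limit taken from the earlier primary screen, cut at about 15% in these data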
# PP5 inh counter: counter-screen for PP1 inhibitors: human PP5 phosphatase inhibition; shares compounds with PP1 inh; purified PP5c, OMFP fluorescence; inhibition, % at 6.7 µM; 1,900 tested, 4% active; AID 2360;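 active = mean PP5 inhibition over triplicate wells above about 9.5% taken from the earlier PP1 screen, limit read from the data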
# An asterisk follows results filed as active; nt = not tested or not shown.
SMILES,proCasp7 act,proCasp3 act,PP1 inh,PP5 inh,PP1 confirm,PP5 inh counter
C(=N\Nc1nc2ccccc2[nH]1)/c1cccc2cccnc12,3,-7,18*,0,11,-3
COc1ccc(NC(=O)CSc2nc(O)cc(=O)n2-c2ccc(OC)cc2)cc1,4,2,19*,1,-4,-7
COc1ccc(-c2cc3nc4ccccc4n3c(N)c2C#N)cc1,4,-2,18*,-5,17*,-4
Cc1ccc(-c2nn(-c3ccccc3)c3[nH]c(=O)c(CNCc4ccccc4)cc23)cc1,3,6,27*,4,27*,-3
Cc1cc(C)n(-c2nc(Nc3ccccc3C)nc(-n3nc(C)cc3C)n2)n1,5,1,36*,4,38*,-2
CCOC(=O)N1CCN(C(=O)Cn2nc(C)n3nc(-c4ccc(CC)cc4)cc3c2=O)CC1,0,6,-4,1,nt,nt
CCC1CCCCN1S(=O)(=O)c1ccc(C(=O)Nc2nnc(-c3ccccc3Cl)o2)cc1 (stereo unspecified),2,-4,5,2,nt,nt
CCCCCCN(C(=O)CCCCCN1C(=O)NC(c2cccc([N+](=O)[O-])c2)C(C(=O)OCc2ccccc2)=C1C)C(C(=O)NCCCC)c1ccc(OCC(=O)OC)c(C(=O)OC)c1 (stereo unspecified),8,9,36*,6,37*,5
CCOc1cccc(-c2nn(-c3ccccc3)cc2/C=C(/C#N)C(=O)NCCCn2ccnc2)c1,11,-2,26*,3,17*,4
Cc1ccc(NC(=O)/C(=C\c2cccc([N+](=O)[O-])c2)NC(=O)c2cccs2)cc1,2,-4,24*,-3,18*,-4
COCCN(C(=O)COC(=O)Cc1ccc(Cl)cc1Cl)c1c(N)n(Cc2ccccc2)c(=O)[nH]c1=O,1,11,81*,-1,-1,-1
CCN(c1ccccc1)S(=O)(=O)c1ccc(C(=O)Nc2nnc(CSC)o2)cc1,9,0,38*,4,28*,2
Cc1cccc(NC(=O)Cn2c(O)c(N=NC(=O)c3ccccc3O)c3ccccc32)c1,-11,4,35*,3,27*,-1
O=C(Nc1nnc(-c2ccncc2)o1)c1ccccc1,3,3,-1,1,nt,nt
COc1cc(NC(=O)c2cc(-c3ccccc3Cl)on2)cc(OC)c1OC,1,-2,11,5,nt,nt
CCN(CCO)c1nc(SC)nc2c1sc1nc(-c3ccco3)c3c(c12)CCC3,-18,-7,19*,2,28*,0
Cc1ccc(-c2nnn(CC(=O)N3CCCCC3)n2)cc1,1,0,-1,2,nt,nt
COc1cccc(CN(C)C(=O)c2[nH]c(C)c(C(C)=O)c2C)c1OC,7,1,-1,0,nt,nt
Cc1ccc(Oc2nnc(-c3cccs3)c3ccccc23)cc1,2,7,0,2,nt,nt
NC(=O)c1cc(Cl)cn(-c2ccccc2)c1=O,10,2,1,3,nt,nt
CC(=O)NC(CC(=O)OCC(=O)N1CCN(S(=O)(=O)c2ccc(C)cc2C)CC1)c1ccccc1 (stereo unspecified),-4,3,-3,1,nt,nt
O=C(O)C(Cc1ccccc1)N1C(=O)/C(=C/c2cccc3ccccc23)SC1=S (stereo unspecified),-25,-10,20*,3,32*,1
CCCCc1ccc(-c2nc(NC(=O)C3C4CCC(O4)C3C(=O)O)sc2C)cc1 (stereo unspecified),-13,-5,75*,75*,35*,40*
CC(=O)c1ccc(OCCCC(=O)NCCc2ccccc2)cc1,-6,1,4,2,nt,nt
Clc1ccc(OCCCCSc2ncccn2)cc1,-2,-2,-5,-1,nt,nt
SMILES,proCasp7 act,proCasp3 act,PP1 inh,PP5 inh,PP1 confirm,PP5 inh counter
Cc1nc(SCC(=O)Nc2nnc(C(C)C)s2)n[nH]1,-1,5,-1,-1,nt,nt
CC(=O)C1=C(O)C(=O)N(c2cccc(Br)c2)C1c1ccc(Br)cc1 (stereo unspecified),-2,-2,29*,1,25*,-3
CN1CCN(Cc2cc(Cl)c3cccnc3c2OC(=O)c2cccs2)CC1,-2,1,5,2,nt,nt
Nc1nc(SCC(=O)Nc2ccc([N+](=O)[O-])cc2)[nH]c(=O)c1NC(=O)c1ccc(Br)cc1,2,-3,19*,0,23*,-3
C[C@H](CO)N1C[C@H](C)[C@@H](CN(C)S(=O)(=O)c2cccs2)Oc2c(NS(=O)(=O)c3cn(C)cn3)cccc2C1=O,0,6,nt,nt,nt,nt
O=C(NCCC(=O)N1CCN(c2ccccn2)CC1)c1ccc(Cl)cc1,1,9,nt,nt,nt,nt
Cc1cc(C)c(S(=O)(=O)c2ccccc2)c(OC(=O)c2c(F)cccc2F)n1,7,-1,3,2,nt,nt
Cc1c(-c2ccc(Cl)cc2)oc(=O)c2c(N)n(-c3ccccc3)nc12,5,4,23*,1,28*,-3
C=CCOC(=O)C(=O)/C=C/c1ccc2c(c1)Cc1ccccc1-2,-1,-2,21*,2,18*,0
COc1ccc(-c2nn(-c3ccccc3)cc2/C=C/C(=O)OCC(=O)Nc2ccccc2C#N)cc1,-3,13,-3,-2,nt,nt
O=C(Nc1nc(-c2ccccn2)cs1)C1CC1,-1,10,9,2,nt,nt
